A short description of assay [1]: Inhibition of trypsin after 30 mins. The method, boiled down: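 Trypsin stock 1 mg/mL in 0.05 M Tris-HCl/100 mM NaCl/1 mM CaCl2, pH 7.5. Sample (1 mg/mL DMSO stock) preincubated with enzyme at 37 °C for 10 min. BAPNA substrate (stock in 1:9 DMSO/Tris buffer) then added. Kinetics at 405 nm, 37 °C, for 30 min, giving IC50.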
Assay [2] is described as follows: Inhibition of chymotrypsin after 30 mins. The method, boiled down: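 Commercial chymotrypsin, 10 mg/mL stock in 0.05 M Tris-HCl/100 mM NaCl/1 mM CaCl2, pH 7.5. Sample (1 mg/mL DMSO stock) preincubated with enzyme in buffer at 37 °C for 10 min. Suc-Gly-Gly-p-nitroanilide substrate (1 mg/mL stock in Tris buffer) then added. Reaction kinetics followed at 405 nm, 37 °C, for 30 min.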

Assay [3] concerns the target Chymotrypsin-like elastase family member 1 (Homo sapiens) (UniProt Q9UNI1). The experiment in a line: Inhibition of elastase after 20 mins. Summed up: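 Elastase stock 75 mg/mL in 0.2 M Tris-HCl, pH 8. Sample (1 mg/mL DMSO stock) preincubated with enzyme in buffer at 30 °C for 20 min. N-Suc-Ala-Ala-Ala-p-nitroanilide substrate (1 mg/mL stock in Tris buffer) then added. Kinetics read at 405 nm, 37 °C, for 20 min.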

Assay [4] concerns the target Prothrombin (Homo sapiens, UniProt P00734). The experiment in a line: Inhibition of thrombin after 20 mins. Summed up: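 Thrombin in 0.2 M Tris-HCl, pH 8, preincubated with sample (DMSO, 1 mg/mL stock) at 25 °C for 5 min. Z-Gly-Pro-Arg-4MβNA substrate (0.5 mg/mL stock in Tris buffer) then added. Reaction kinetics read at 405 nm, 37 °C, for 20 min; IC50 reported.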

Calls of active or inactive are those of the source. No cut-off for these calls is given here.

Chain of Chymotrypsin-like elastase family member 1 (Homo sapiens) (Q9UNI1 whole entry): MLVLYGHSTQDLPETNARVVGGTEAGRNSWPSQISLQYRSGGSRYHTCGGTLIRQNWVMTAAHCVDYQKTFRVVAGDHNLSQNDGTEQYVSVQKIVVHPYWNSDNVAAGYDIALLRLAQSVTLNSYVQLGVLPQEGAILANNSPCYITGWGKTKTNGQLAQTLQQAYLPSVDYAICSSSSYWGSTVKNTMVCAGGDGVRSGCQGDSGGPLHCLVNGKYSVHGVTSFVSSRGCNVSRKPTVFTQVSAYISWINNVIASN

Compound `CC[C@H](C)[C@@H]1NC(=O)[C@H](Cc2ccccc2)N(C)C(=O)[C@H]([C@@H](C)CC)N2C(=O)[C@H](CC[C@H]2OC)NC(=O)[C@H](CCCNC(=N)N)NC(=O)[C@@H](NC(=O)[C@@H](CO)OS(=O)(=O)O)[C@@H](C)OC1=O` displayed an IC50 in assay [1] of 7.4 µM. For the same compound, the outcome in assay [2], in assay [3] and in assay [4] was inactive.
For the compound `CC[C@H](C)[C@@H]1NC(=O)[C@H](Cc2ccccc2)N(C)C(=O)[C@H]([C@@H](C)CC)N2C(=O)[C@H](CC[C@H]2O)NC(=O)[C@H](CCCNC(=N)N)NC(=O)[C@@H](NC(=O)[C@@H](COS(=O)(=O)O)OS(=O)(=O)O)[C@@H](C)OC1=O` [CYANOPEPTOLIN SS], in assay [1], the IC50 worked out at 2.9 µM. Moreover, the outcome in assay [2] and in assay [3] was inactive.
With `CC[C@H](C)[C@@H]1NC(=O)[C@H](Cc2ccccc2)N(C)C(=O)[C@H]([C@@H](C)CC)N2C(=O)[C@H](CC[C@H]2O)NC(=O)[C@H](CCCNC(=N)N)NC(=O)[C@@H](NC(=O)[C@H](O)COS(=O)(=O)O)[C@@H](C)OC1=O` [CYANOPEPTOLIN S], in assay [1], the midpoint of inhibition, the IC50, lay at 4.1 µM. In addition, the result in assay [2], in assay [3] and in assay [4] was inactive.
As for `CC[C@H](C)[C@@H]1NC(=O)[C@H](Cc2ccccc2)N(C)C(=O)[C@H]([C@@H](C)CC)N2C(=O)[C@H](CC[C@H]2OC)NC(=O)[C@H](CCCNC(=N)N)NC(=O)[C@@H](N)[C@@H](C)OC1=O`, the result in assay [2], in assay [3] and in assay [4] was inactive.
Consider `CC[C@H](C)[C@@H]1NC(=O)[C@H](Cc2ccccc2)N(C)C(=O)[C@H]([C@@H](C)CC)N2C(=O)[C@H](CC[C@H]2OC)NC(=O)[C@H](CCCNC(=N)N)NC(=O)[C@@H](NC(=O)[C@H](O)CO)[C@@H](C)OC1=O`, for which the IC50 in assay [1] came to 0.6 µM; in assay [4], 52.9 µM. In addition, the result in assay [2] and in assay [3] was inactive.
Consider `CC[C@H](C)[C@@H]1NC(=O)[C@H](Cc2ccccc2)N(C)C(=O)[C@H]([C@@H](C)CC)N2C(=O)[C@H](CC[C@H]2OC)NC(=O)[C@H](CCCNC(=N)N)NC(=O)[C@@H](NC(=O)[C@@H](COS(=O)(=O)O)OS(=O)(=O)O)[C@@H](C)OC1=O`, for which, in assay [1], the IC50 is 1.6 µM. Moreover, the outcome in assay [2], in assay [3] and in assay [4] was inactive.
In assay [1], `CC[C@H](C)[C@@H]1NC(=O)[C@H](Cc2ccccc2)N(C)C(=O)[C@H]([C@@H](C)CC)N2C(=O)[C@H](CC[C@H]2O)NC(=O)[C@H](CCCNC(=N)N)NC(=O)[C@@H](NC(=O)[C@H](O)CO)[C@@H](C)OC1=O` registered an IC50 of 2.6 µM. The result in assay [2], in assay [3] and in assay [4] was inactive.
For `CC[C@H](C)[C@@H]1NC(=O)[C@H](Cc2ccccc2)N(C)C(=O)[C@H]([C@@H](C)CC)N2C(=O)[C@H](CC[C@H]2O)NC(=O)[C@H](CCCNC(=N)N)NC(=O)[C@@H](NC(=O)[C@@H](CO)OS(=O)(=O)O)[C@@H](C)OC1=O`, it took 24.2 µM to reach half-maximal inhibition in assay [1] (IC50). Moreover, the outcome in assay [2], in assay [3] and in assay [4] was inactive.
Turning to `CC[C@H](C)[C@@H]1NC(=O)[C@H](Cc2ccccc2)N(C)C(=O)[C@H]([C@@H](C)CC)N2C(=O)[C@H](CC[C@H]2OC)NC(=O)[C@H](CCCNC(=N)N)NC(=O)[C@@H](NC(=O)[C@H](O)COS(=O)(=O)O)[C@@H](C)OC1=O`, the half-inhibitory concentration (IC50) in assay [1] is 1.5 µM. The outcome in assay [2], in assay [3] and in assay [4] was inactive.
Consider `CC[C@H](C)[C@@H]1NC(=O)[C@H](Cc2ccccc2)N(C)C(=O)[C@H]([C@@H](C)CC)N2C(=O)[C@H](CC[C@H]2O)NC(=O)[C@H](CCCN=C(N)N)NC(=O)[C@@H](NC(=O)[C@@H](COS(=O)(=O)O)OS(=O)(=O)O)[C@@H](C)OC1=O` [CYANOPEPTOLIN SS], for which, in assay [4], 45.2 µM corresponded to half-maximal inhibition (IC50).
